{"data": "Results pooled from the literature", "read-out": "cell growth or viability", "note": "Compare with care: the assays were run in different laboratories."}
{"SMILES": "C=CC(=O)N1CCC[C@@H](n2nc(-c3ccc(Oc4ccccc4)cc3)c3c(N)ncnc32)C1", "cell line": "NB-4", "method": "ATP luminescence", "time": "72 h", "endpoint": "GI50", "value": "7.5 µM"}
{"SMILES": "CCCCCCCCCCCCNC(=S)NCCCC[C@H](NC(=O)OCc1ccccc1)C(=O)N[C@@H](C)C(=O)N[C@@H](CCCNC(=N)N)C(N)=O", "cell line": "HeLa", "method": "MTT", "time": "72 h", "endpoint": "EC50", "value": "41.4 to 53.1 µM"}
{"SMILES": "COc1cc(Nc2nccc(-c3cnn4nc(OC)ccc34)n2)cc(C(F)(F)F)c1", "cell line": "U2OS", "method": "ATP luminescence", "endpoint": "IC50", "value": "0.39 µM"}
{"SMILES": "Cn1nnc2c(C(N)=O)ncn2c1=O", "cell line": "Hs746T", "endpoint": "EC50", "value": "> 1000 µM"}
{"SMILES": "CCCCCCCCCCCCNC(=S)NCCCC[C@H](NS(C)(=O)=O)C(=O)N[C@H](C)C(=O)N[C@@H](CCCNC(=N)N)C(=O)N1CCOCC1", "cell line": "HeLa", "method": "MTT", "time": "72 h", "endpoint": "EC50", "value": "89.8 to 126 µM"}
{"SMILES": "Cc1ccc(NC(=O)c2ccc(CN3CCN(C)CC3)cc2)cc1Nc1nccc(-c2cccnc2)n1", "cell line": "HeLa", "method": "MTT", "concentration": "20 µM", "time": "48 h", "endpoint": "inhibition", "value": "21%"}
{"SMILES": "COc1cc(-c2ncn(/C=C\\C(=O)OC(C)C)n2)cc(C(F)(F)F)c1", "cell line": "SKM-1", "time": "72 h", "endpoint": "IC50", "value": "0.08 µM"}
{"SMILES": "NCCOc1cc(NC(=O)c2cc(OCc3ccc(F)cc3)cc(C(=O)Nc3cc(OCCN)c4ccccc4n3)n2)nc2ccccc12", "cell line": "U2OS", "method": "ATP luminescence", "time": "72 h", "endpoint": "IC50", "value": "5.6 µM"}
{"SMILES": "COc1cccc(Oc2ccccc2NC(=O)CNC(=O)c2cccc3ccccc23)c1", "cell line": "Hs-578T", "method": "SRB", "time": "48 h", "endpoint": "GI50", "value": "0.38 µM"}
{"SMILES": "O=C(Nc1cc(OCCN2CCCC2)c2ccccc2n1)c1cc(OCc2ccc(F)cc2)cc(C(=O)Nc2cc(OCCN3CCCC3)c3ccccc3n2)n1", "cell line": "U2OS", "method": "ATP luminescence", "time": "72 h", "endpoint": "IC50", "value": "5.8 µM"}
{"SMILES": "CC[C@@H](C)[C@H](N)C(=O)N1Cc2ccccc2C1", "cell line": "NB-4", "method": "ATP luminescence", "time": "48 h", "endpoint": "IC50", "value": "1.5 µM"}
{"SMILES": "COc1ccc(-c2ccc(-c3ccc(C(=N)N)nc3)s2)cc1Cl", "cell line": "Hs-578T", "method": "SRB", "endpoint": "GI50", "value": "1.85 µM"}
{"SMILES": "CCCCCCCCCCCCNC(=S)NCCCC[C@H](NS(C)(=O)=O)C(=O)N[C@@H](C)C(=O)N[C@@H](CCCNC(=N)N)C(N)=O", "cell line": "HeLa", "method": "MTT", "time": "72 h", "endpoint": "EC50", "value": "28.9 to 39.1 µM"}
{"SMILES": "CC(C)[C@H](N)C(=O)N1CCC[C@H]1B(O)O", "cell line": "SKM-1", "method": "ATP luminescence", "time": "48 h", "endpoint": "IC50", "value": "0.044 µM"}
{"SMILES": "COc1cc(-c2ccc(-c3ccc(C(=N)N)nc3)s2)cc(OC)c1OC", "cell line": "Hs-578T", "method": "SRB", "endpoint": "GI50", "value": "2.59 µM"}
